Hits are enriched below; roughly 4.2% of the tested compounds scored in any of these assays.
HDAC3 inh = human HDAC3 inhibition; inhibition, % at 8.3 µM; O15379; recombinant HDAC3, fluorogenic peptide/trypsin coupled, fluorescence; hit rate 0.15% among 320,000; in the data active = inhibition above about 26%, passing the limit was not always enough
Target sequence (O15379 whole entry, looked up): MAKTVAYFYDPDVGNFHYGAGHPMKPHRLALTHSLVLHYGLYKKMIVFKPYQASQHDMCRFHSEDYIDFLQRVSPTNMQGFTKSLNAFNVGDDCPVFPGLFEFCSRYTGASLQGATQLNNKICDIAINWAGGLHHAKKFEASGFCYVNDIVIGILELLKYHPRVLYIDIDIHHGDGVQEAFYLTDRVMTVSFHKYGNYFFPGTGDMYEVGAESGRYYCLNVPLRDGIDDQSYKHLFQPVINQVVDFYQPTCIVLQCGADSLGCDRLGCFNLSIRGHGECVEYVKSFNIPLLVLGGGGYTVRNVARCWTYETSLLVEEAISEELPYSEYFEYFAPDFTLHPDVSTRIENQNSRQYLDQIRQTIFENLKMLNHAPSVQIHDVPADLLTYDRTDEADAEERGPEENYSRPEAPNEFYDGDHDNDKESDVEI
FXN GAA850 act = increases GAA850 frataxin promoter reporter activity | HEK293 lucGAA850 FXN promoter luciferase reporter, 24 h; percent of 10 µM SAHA response | activation, % at 6 µM | hit rate 0.56% among 360,000;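 active = activation above the average of all compounds screened plus 3 SD, cutoff fixed separately per campaign, cut at about 7.5% in these data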;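 note: 0% = DMSO wells and 100% = 10 µM SAHA wells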
AHR act = activators of human aryl hydrocarbon receptor | AHR-responsive luciferase reporter cells, luminescence | activation, % at 5 µM | hit rate 2.5% among 320,000 | AID 2796; in the data active = activation above about 47%;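 note: 0% = vehicle wells and 100% = reference agonist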
SENP1 FRET inh = SENP1 (human) catalytic domain inhibition | Q9P0U3 | recombinant SENP1 catalytic domain, CyPet-SUMO1-YPet FRET cleavage | inhibition, % at 10 µM | hit rate 0.21% among 360,000;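 active = inhibition at least 30% at 10 µM, raw YFP signal under a set limit, fluorescence ratio 0.5 to 1.5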;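 note: 0% = enzyme with DMSO and 100% = no enzyme wells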
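Material – human SENP1 catalytic domain · Input – SENP1 enzyme, 20 pM final · Compound dosing – single concentration of 10 µM compound, 0.5% DMSO final · Timing – enzyme reaction for 50 min at room temperature, dark · Measured by – FRET fluorescence in CFP and YFP emission channels · Control set – no-enzyme wells low, DMSO-plus-enzyme wells high control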
M18AAP inhibitor = PfM18AAP enzyme inhibition. recombinant PfM18AAP, H-Glu-NHMec fluorogenic cleavage. inhibition, % at 7.35 µM. hit rate 1.2% among 290,000. AID 1822;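 active = inhibition above the campaign mean inhibition over all tested compounds plus 3 SD, cut at about 28% in these data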;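 note: 0% = plate median of test compound wells and 100% = 2 mM ZnCl2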
CTSL1 counter = cathepsin L1 inhibition, PFM18AAP counter-screen; recombinant F. hepatica cathepsin L1, Z-Leu-Arg-MCA fluorescence; inhibition, % at 5.96 µM; hit rate 0.49% among 300,000; AID 1906;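 active = inhibition above the mean of all tested compounds plus 3 SD, set per screening campaign, cut at about 17% in these data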;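 note: 0% = plate median of test compound wells and 100% = 1 µM Z-Phe-Ala-diazomethylketone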
Starred values were filed as active, the others as inactive; / = not tested or not shown.

SMILES	HDAC3 inh	FXN GAA850 act	AHR act	SENP1 FRET inh	M18AAP inhibitor	CTSL1 counter
Oc1ccccc1/C=N/NP(=S)(c1ccccc1)c1ccccc1	-0.2	0.8	0.2	-1.4	-2.3	2.2
COc1cccc(-n2c(/C=C/c3ccc(O)c(O)c3)nc3ccccc3c2=O)c1	6.5	2.2	3.5	-24.6	57.4*	0.9
Cc1[nH]c2ccc(OC(F)(F)F)cc2c1CCNCc1cccc([N+](=O)[O-])c1	10.6	5.0	7.3	2.4	0.2	2.5
Nc1nnc(P(c2ccccc2)c2ccccc2)s1	0.4	0.4	-2.2	0.9	-0.3	15.8
Cc1ccc(S(=O)(=O)N2CN3CCN(C3)C2)cc1	7.5	-2.4	0.5	-3.0	3.6	-2.2
NC(=S)c1cn(C2OC(CO)C(O)C2O)c2ncnc(N)c12 (stereo not given)	3.6	-14.5	-8.1	0.9	39.7*	3.7
C=CCn1c(O)c(C(C)=Nc2ccc(N(C)C)cc2)c(=O)[nH]c1=O	10.2	-2.2	13.1	1.4	30.5*	1.1
O=C(NC1CCCCC1)Oc1cc2oc(=O)sc2cc1Cl	0.8	6.3	3.7	-0.5	31.2*	-2.6
O=C1CN=C(c2ccc(F)cc2)c2oc3ccccc3c2N1	-0.6	0.4	2.5	-1.6	3.2	3.0
C=CCn1c(O)c(C(CC)=Nc2ccc(NC(C)=O)cc2)c(=O)[nH]c1=O	-5.0	1.4	-1.2	2.5	13.0	-1.9
Cc1ccc(NP(=O)(Oc2ccccc2F)Oc2ccccc2F)cc1C	29.6*	3.2	2.0	1.2	-7.1	4.6
CC(=O)OC1(Cc2ccccc2)CN2CCC1c1ccccc12 (stereo not given)	0.7	-1.1	-0.7	0.0	0.5	1.3
Cc1cc(/C=C2\C(=O)NC(=O)N(c3ccc(Br)cc3)C2=O)c(C)n1C	3.5	2.5	64.2*	-15.2	4.3	4.0
C/C(=N\NP(=S)(c1ccccc1)c1ccccc1)c1ccc(O)cc1O	10.5	1.2	1.7	4.9	10.8	1.5
Cc1ccc(S(=O)(=O)N2CC2(C)CCl)cc1 (stereo not given)	2.8	0.5	0.5	1.9	-0.3	20.0*
CN1CCN(c2ccc([N+](=O)[O-])c(NCc3ccco3)c2)CC1	3.1	2.9	63.3*	-0.5	-0.8	0.8
O=C(c1ccc2c(c1)OCO2)C1CCCN(Cc2c(F)cccc2Cl)C1 (stereo not given)	6.1	-1.2	48.2*	0.8	2.6	-0.9
Nc1ccc(N=Nc2ccccc2)cc1	3.4	-1.3	-4.5	2.0	-1.0	-0.6
C=CCn1c(O)c(C(C)=Nc2ccc(N(CC)CC)cc2)c(=O)[nH]c1=O	-6.5	-5.8	11.0	4.3	29.4*	4.0
CCN1CCN(c2ccc(N)c(C)c2)CC1	-4.5	0.1	-3.0	1.1	0.8	0.4
O=[N+]([O-])c1ccc(N2CCNCC2)cc1NCc1ccco1	3.2	2.5	70.7*	0.5	-3.1	6.2
COC1C(C)OC(OC2CC(C)(O)Cc3cc4c(c(O)c32)C(=O)c2c(O)cc3c(c2C4=O)OC2OC3(C)C(O)C(N(C)C)C2O)C(OC)C1(C)OC (stereo not given)	/	-8.2	/	94.5	/	/
CC(=Nc1ccc(F)cc1)c1c(O)n(C)c(=O)[nH]c1=O	4.8	1.3	-1.9	0.2	1.0	1.1
CC(C)n1c(O)c(C2c3cc(Cl)ccc3Oc3[nH]c(=O)n(C(C)C)c(=O)c32)c(=O)[nH]c1=O (stereo not given)	/	5.0	/	-5.3	10.7	/
Cc1ccccc1C1=NCC(=O)N(CC(=O)NCc2ccco2)c2sc3c(c21)CCCC3	10.4	-2.8	1.4	-1.9	-0.7	2.0
C=CCn1c(O)c(C(CC)=Nc2ccc(N(CC)CC)cc2)c(=O)[nH]c1=O	-7.6	-1.8	3.2	-0.4	28.8*	-2.4
CCOC(=O)Cn1cc([N+](=O)[O-])nc1[N+](=O)[O-]	-0.5	1.9	-0.9	0.6	3.1	18.1*
COc1cc2c(cc1OC)-c1c3c(cc4c1[C@@H](C2)N(C)CC4)OCO3	-16.4	-0.2	54.9*	-1.0	7.9	16.4
O=C(c1ccc2nc(-c3ccco3)c(-c3ccco3)nc2c1)N1CCC2(CC1)OCCO2	2.7	0.0	0.0	-37.8	/	16.8*
